Reference: ChEMBL document CHEMBL3046615, “Isolation of nematicidal compounds from Tagetes patula L. yellow flowers: structure-activity relationship studies against cyst nematode Heterodera zeae infective stage larvae” (2011)
The source made the active and inactive calls. No cut-off for these calls is given here.

Assays:
[1] = system: Heterodera zeae; test: Nematicidal activity against Heterodera zeae infective stage larvae assessed as nematode mortality at 0.5% under light conditions measured 72 hr post dose by stereoscopic microscopy; format: functional
In short: (§1)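 Freshly hatched H. zeae second-stage juveniles, 100 per Petri plate, three replicates. Samples in MeOH, DMSO or water were tested in glass cavity blocks; petroleum ether samples were dried onto the block and larvae transferred on agar pieces. Percentages are dilutions of 30 mg/mL stocks (extracts/fractions) or 1 mg/mL stocks (pure compounds). Incubated at 28 ± 2 °C in light or dark box; mortality averaged over three replicates.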

[2] = system: Heterodera zeae; test: Nematicidal activity against Heterodera zeae infective stage larvae assessed as nematode mortality at 0.5% under light conditions measured 48 hr post dose by stereoscopic microscopy; format: functional; in short: as §1
[3] = system: Heterodera zeae; test: Nematicidal activity against Heterodera zeae infective stage larvae assessed as nematode mortality at 1% under dark conditions measured 24 hr post dose by stereoscopic microscopy; format: functional; in short: as §1
[4] = system: Heterodera zeae; test: Nematicidal activity against Heterodera zeae infective stage larvae assessed as nematode mortality at 0.125% under light conditions measured 48 hr post dose by stereoscopic microscopy; format: functional; in short: as §1
[5] = system: Heterodera zeae; test: Nematicidal activity against Heterodera zeae infective stage larvae assessed as nematode mortality at 0.25% under light conditions measured 48 hr post dose by stereoscopic microscopy; format: functional; in short: as §1
[6] = system: Heterodera zeae; test: Nematicidal activity against Heterodera zeae infective stage larvae assessed as nematode mortality at 0.125% under light conditions measured 24 hr post dose by stereoscopic microscopy; format: functional; in short: as §1
[7] = system: Heterodera zeae; test: Nematicidal activity against Heterodera zeae infective stage larvae assessed as nematode mortality at 0.25% under light conditions measured 24 hr post dose by stereoscopic microscopy; format: functional; in short: as §1
[8] = system: Heterodera zeae; test: Nematicidal activity against Heterodera zeae infective stage larvae assessed as nematode mortality at 0.5% under light conditions measured 24 hr post dose by stereoscopic microscopy; format: functional; in short: as §1
[9] = system: Heterodera zeae; test: Nematicidal activity against Heterodera zeae infective stage larvae assessed as nematode mortality at 1% under light conditions measured 24 hr post dose by stereoscopic microscopy; format: functional; in short: as §1
[10] = system: Heterodera zeae; test: Nematicidal activity against Heterodera zeae infective stage larvae assessed as nematode mortality at 0.125% under dark conditions measured 5 to 60 min post dose by stereoscopic microscopy; format: functional, organism-based
In short: (§2)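 H. zeae freshly hatched second-stage juveniles, 100 per plate, three replicates, at 28 ± 2 °C under light or in a dark box. Dilutions are % of a stock: 30 mg/mL for extracts/fractions, 1 mg/mL for pure compounds. Methanol-, DMSO- or water-soluble samples were tested in glass cavity blocks. Petroleum ether-soluble samples were air-dried in the block and covered with agar pieces bearing cultured larvae. Mortality was followed over 5–60 min; each value is the mean of three experiments.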

[11] = system: Heterodera zeae; test: Nematicidal activity against Heterodera zeae infective stage larvae assessed as nematode mortality at 0.25% under dark conditions measured 5 to 60 min post dose by stereoscopic microscopy; format: functional, organism-based; in short: as §2
[12] = system: Heterodera zeae; test: Nematicidal activity against Heterodera zeae infective stage larvae assessed as nematode mortality at 0.5% under dark conditions measured 5 to 60 min post dose by stereoscopic microscopy; format: functional, organism-based; in short: as §2
[13] = system: Heterodera zeae; test: Nematicidal activity against Heterodera zeae infective stage larvae assessed as nematode mortality at 1% under dark conditions measured 5 to 60 min post dose by stereoscopic microscopy; format: functional, organism-based; in short: as §2
[14] = system: Heterodera zeae; test: Nematicidal activity against Heterodera zeae infective stage larvae assessed as nematode mortality at 2% under dark conditions measured 5 to 60 min post dose by stereoscopic microscopy; format: functional, organism-based; in short: as §2
[15] = system: Heterodera zeae; test: Nematicidal activity against Heterodera zeae infective stage larvae assessed as nematode mortality at 5% under dark conditions measured 5 to 60 min post dose by stereoscopic microscopy; format: functional, organism-based; in short: as §2
[16] = system: Heterodera zeae; test: Nematicidal activity against Heterodera zeae infective stage larvae assessed as nematode mortality at 0.125% under light conditions measured 5 to 60 min post dose by stereoscopic microscopy; format: functional, organism-based; in short: as §2
[17] = system: Heterodera zeae; test: Nematicidal activity against Heterodera zeae infective stage larvae assessed as nematode mortality at 0.25% under light conditions measured 5 to 60 min post dose by stereoscopic microscopy; format: functional, organism-based; in short: as §2
[18] = system: Heterodera zeae; test: Nematicidal activity against Heterodera zeae infective stage larvae assessed as nematode mortality at 0.5% under light conditions measured 5 to 60 min post dose by stereoscopic microscopy; format: functional, organism-based; in short: as §2
[19] = system: Heterodera zeae; test: Nematicidal activity against Heterodera zeae infective stage larvae assessed as nematode mortality at 1% under light conditions measured 5 to 60 min post dose by stereoscopic microscopy; format: functional, organism-based; in short: as §2
[20] = system: Heterodera zeae; test: Nematicidal activity against Heterodera zeae infective stage larvae assessed as nematode mortality at 2% under light conditions measured 5 to 60 min post dose by stereoscopic microscopy; format: functional, organism-based; in short: as §2
[21] = system: Heterodera zeae; test: Nematicidal activity against Heterodera zeae infective stage larvae assessed as nematode mortality at 5% under light conditions measured 5 to 60 min post dose by stereoscopic microscopy; format: functional, organism-based; in short: as §2
[22] = system: Heterodera zeae; test: Nematicidal activity against Heterodera zeae infective stage larvae assessed as nematode mortality at 0.125% under dark conditions measured 48 hr post dose by stereoscopic microscopy; format: functional; in short: as §1
[23] = system: Heterodera zeae; test: Nematicidal activity against Heterodera zeae infective stage larvae assessed as nematode mortality at 0.25% under dark conditions measured 48 hr post dose by stereoscopic microscopy; format: functional; in short: as §1
[24] = system: Heterodera zeae; test: Nematicidal activity against Heterodera zeae infective stage larvae assessed as nematode mortality at 0.125% under dark conditions measured 24 hr post dose by stereoscopic microscopy; format: functional; in short: as §1
[25] = system: Heterodera zeae; test: Nematicidal activity against Heterodera zeae infective stage larvae assessed as nematode mortality at 0.25% under dark conditions measured 24 hr post dose by stereoscopic microscopy; format: functional; in short: as §1
[26] = system: Heterodera zeae; test: Nematicidal activity against Heterodera zeae infective stage larvae assessed as nematode mortality at 0.5% under dark conditions measured 24 hr post dose by stereoscopic microscopy; format: functional; in short: as §1
[27] = system: Heterodera zeae; test: Nematicidal activity against Heterodera zeae infective stage larvae assessed as nematode mortality at 1% under dark conditions measured 72 hr post dose by stereoscopic microscopy; format: functional; in short: as §1
[28] = system: Heterodera zeae; test: Nematicidal activity against Heterodera zeae infective stage larvae assessed as nematode mortality at 1% under dark conditions measured 48 hr post dose by stereoscopic microscopy; format: functional; in short: as §1
[29] = system: Heterodera zeae; test: Nematicidal activity against Heterodera zeae infective stage larvae assessed as nematode mortality at 1% under light conditions measured 72 hr post dose by stereoscopic microscopy; format: functional; in short: as §1
[30] = system: Heterodera zeae; test: Nematicidal activity against Heterodera zeae infective stage larvae assessed as nematode mortality at 1% under light conditions measured 48 hr post dose by stereoscopic microscopy; format: functional; in short: as §1
[31] = system: Heterodera zeae; test: Nematicidal activity against Heterodera zeae infective stage larvae assessed as nematode mortality at 0.125% under dark conditions measured 72 hr post dose by stereoscopic microscopy; format: functional; in short: as §1
[32] = system: Heterodera zeae; test: Nematicidal activity against Heterodera zeae infective stage larvae assessed as nematode mortality at 0.25% under dark conditions measured 72 hr post dose by stereoscopic microscopy; format: functional; in short: as §1
[33] = system: Heterodera zeae; test: Nematicidal activity against Heterodera zeae infective stage larvae assessed as nematode mortality at 0.5% under dark conditions measured 72 hr post dose by stereoscopic microscopy; format: functional; in short: as §1
[34] = system: Heterodera zeae; test: Nematicidal activity against Heterodera zeae infective stage larvae assessed as nematode mortality at 0.5% under dark conditions measured 48 hr post dose by stereoscopic microscopy; format: functional; in short: as §1
[35] = system: Heterodera zeae; test: Nematicidal activity against Heterodera zeae infective stage larvae assessed as nematode mortality at 0.125% under light conditions measured 72 hr post dose by stereoscopic microscopy; format: functional; in short: as §1
[36] = system: Heterodera zeae; test: Nematicidal activity against Heterodera zeae infective stage larvae assessed as nematode mortality at 0.25% under light conditions measured 72 hr post dose by stereoscopic microscopy; format: functional; in short: as §1

Compound | mortality [1] | mortality [2] | mortality [3] | mortality [4] | mortality [5] | mortality [6] | mortality [7] | mortality [8] | mortality [9] | Activity [10] | Activity [11] | Activity [12] | Activity [13] | Activity [14] | Activity [15] | Activity [16] | Activity [17] | Activity [18] | Activity [19] | Activity [20] | further results
O=C(O)c1ccc(O)cc1 [PARABEN] | 50% | 40% | 0% | 40% | 40% | 0% | 0% | 0% | 0% | inactive | inactive | inactive | inactive | inactive | inactive | inactive | inactive | inactive | inactive | inactive | Activity [21]: inactive; mortality [22]: 10%; mortality [23]: 40%; mortality [24]: 0%; mortality [25]: 0%; mortality [26]: 0%; mortality [27]: 70%; mortality [28]: 40%; mortality [29]: 100%; mortality [30]: 50%; mortality [31]: 40%; mortality [32]: 50%; mortality [33]: 50%; mortality [34]: 40%; mortality [35]: 50%; mortality [36]: 50%
COc1c(O)cc2oc(-c3ccc(O)c(O)c3)c(O)c(=O)c2c1O [PATULETIN] | 100% | 20% | 20% | 50% | 70% | 20% | 20% | 20% | 40% | inactive | inactive | inactive | inactive | inactive | inactive | inactive | inactive | inactive | inactive | inactive | Activity [21]: inactive; mortality [22]: 0%; mortality [23]: 10%; mortality [24]: 0%; mortality [25]: 0%; mortality [26]: 0%; mortality [27]: 60%; mortality [28]: 60%; mortality [29]: 100%; mortality [30]: 40%; mortality [31]: 0%; mortality [32]: 10%; mortality [33]: 20%; mortality [34]: 20%; mortality [35]: 100%; mortality [36]: 100%
COc1c(O[C@@H]2O[C@H](CO)[C@@H](O)[C@H](O)[C@H]2O)cc2oc(-c3ccc(O)c(O)c3)c(O)c(=O)c2c1O [PATULITRIN] | 50% | 0% | 0% | 0% | 20% | 0% | 0% | 0% | 0% | inactive | inactive | inactive | inactive | inactive | inactive | inactive | inactive | inactive | inactive | inactive | Activity [21]: inactive; mortality [22]: 0%; mortality [23]: 10%; mortality [24]: 0%; mortality [25]: 0%; mortality [26]: 0%; mortality [27]: 50%; mortality [28]: 40%; mortality [29]: 50%; mortality [30]: 20%; mortality [31]: 10%; mortality [32]: 20%; mortality [33]: 40%; mortality [34]: 20%; mortality [35]: 10%; mortality [36]: 20%
